Published values of several laboratories.
Lines come from different studies, so protocols differ.
Observed: cell growth or viability

| Compound | cell line | technique | time | IC50 |
| --- | --- | --- | --- | --- |
| CN(C)C(=O)c1cc2cnc(Nc3ccc(-c4ccc5c(=O)cc(N6CCOCC6)oc5c4)cc3)nc2n1C1CCCC1 | HEK293 | ATP luminescence | 72 h | 550 nM |
| CCCCn1cnc2ccc(-c3ccc(NC(=O)Nc4ccc(C(F)(F)F)cc4)nc3)cc2c1=O | NCI-H1975 | CCK-8 | 72 h | 6850 nM |
| O=C(Nc1ccc(C(F)(F)F)cc1)Nc1nc2cc(-c3ccc4ncn(CCN5CCOCC5)c(=O)c4c3)ccc2s1 | NCI-H1975 | MTT | 72 h | 1770 nM |
| CCCCC(=O)Nc1ccc(-c2ccc3ncn(CCC)c(=O)c3c2)cc1F | NCI-H1975 | CCK-8 | 72 h | 1680 nM |
| Cc1ncsc1-c1ccc(CNC(=O)[C@@H]2C[C@@H](O)CN2C(=O)[C@@H](NC(=O)C2(F)CC2)C(C)(C)C)c(OCCOc2ccc(CN3CCN(c4cc(-c5ccccc5O)nnc4N)CC3)cc2)c1 | HCC515 | ATP luminescence | 7 days | 261 nM |
| Nc1ccn([C@@H]2O[C@H](CO)[C@@H](O)C2(F)F)c(=O)n1 | HEK293 | MTT | 48 h | 17.4 µg/mL |
| CCCCn1cnc2ccc(-c3ccc(NC(=O)NCCC)nc3)cc2c1=O | NCI-H1975 | CCK-8 | 72 h | 8750 nM |
| COc1cccc2c1C(=O)c1c(O)c3c(c(O)c1C2=O)C[C@@](O)(C(=O)CO)C[C@@H]3O[C@H]1C[C@H](N)[C@H](O)[C@H](C)O1 | Pfeiffer |  | 96 h | 90.7 nM |
| CC(C)(C)c1cnc(CSc2cnc(NC(=O)C3CCN(C(=O)CCCCCCCN4Cc5cc6c(cc5C4)C(=O)N(C4CCC(=O)NC4=O)C6=O)CC3)s2)o1 (centres unmarked) | A673 | MTT |  | 75.4 nM |
| Cc1ncsc1-c1ccc([C@H](C)NC(=O)[C@@H]2C[C@@H](O)CN2C(=O)[C@@H](NC(=O)CN2CCN(c3cc(-c4ccccc4O)nnc3N)CC2)C(C)(C)C)cc1 | HCC515 | ATP luminescence | 7 days | 182 nM |
| COc1ccc(NC(=O)Nc2nc3cc(-c4ccc5ncn(CCN6CCOCC6)c(=O)c5c4)ccc3s2)cc1 | NCI-H1975 | MTT | 72 h | > 20000 nM |
| CCCCC(=O)Nc1ccc(-c2ccc3ncn(CC4CC4)c(=O)c3c2)cn1 | NCI-H1975 | CCK-8 | 72 h | 79 nM |
| O=C(Nc1ccc(F)cc1)Nc1nc2cc(-c3ccc4ncn(CC(=O)N5CCOCC5)c(=O)c4c3)ccc2s1 | NCI-H1975 | MTT | 72 h | > 20000 nM |
| COc1cc(C2C3=C(COC3=O)N(CCO)c3cc4c(cc32)CCC4)cc(OC)c1OC (centres unmarked) | HEK293 | ATP luminescence | 48 h | 1550 nM |
| O=C(Nc1cccc(F)c1)Nc1nc2cc(-c3ccc4ncn(Cc5ccccc5)c(=O)c4c3)ccc2s1 | NCI-H1975 | MTT | 72 h | > 20000 nM |
| CCCCCC(=O)Nc1ccc(-c2ccc3ncn(CCC)c(=O)c3c2)cn1 | NCI-H1975 | CCK-8 | 72 h | 74 nM |
| O=C(Nc1ccc(F)cc1)Nc1nc2cc(-c3ccc4ncn(CCC5CCCCC5)c(=O)c4c3)ccc2s1 | NCI-H1975 | MTT | 72 h | 5970 nM |
| CCOc1ccc(Nc2c3c(nc4ccccc24)CCC3)cc1 | HEK293 | resazurin | 72 h | 18100 nM |
| O=C(Nc1ccc(Cl)cc1)Nc1nc2cc(-c3ccc4ncn(CCN5CCOCC5)c(=O)c4c3)ccc2s1 | NCI-H1975 | MTT | 72 h | > 20000 nM |
| CCCn1cnc2ccc(-c3ccc(N4CCC(C)CC4=O)nc3)cc2c1=O (centres unmarked) | NCI-H1975 | CCK-8 | 72 h | > 10000 nM |
